Experiment [1] concerns the target T1, human MIF binding to its receptor, CD74 (Homo sapiens, UniProt P14174).
T1 sequence (P14174 2-115 limits assumed): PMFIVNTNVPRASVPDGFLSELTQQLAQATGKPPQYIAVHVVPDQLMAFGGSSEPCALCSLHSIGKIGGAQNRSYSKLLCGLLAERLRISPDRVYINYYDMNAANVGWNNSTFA
Description: MIF-CD74 binding assay. Conditions: NA = measured, but not active.

Experiment [2] has as its target T2, MIF tautomerase activity (rhMIF) (Homo sapiens, UniProt P14174).
T2 sequence (P14174 2-115 limits assumed): T1 sequence (P14174 2-115 limits assumed)
Description: 4-HPP tautomerase assay. The class given is biochemical. Conditions: for IC50 (µM) 4-HPP tautomerase assay: substrate 4-HPP, NA = measured, but not active; for maximal inhibition in 4-HPP tautomerase assay: max inhibition printed in place of IC50. The procedure, abridged:
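Recombinant human MIF (purified) was pre-incubated with test compound. 4-HPP was dissolved in 50 mM ammonium acetate, pH 6.0, equilibrated to room temperature and stored at 4 °C. At 25 °C, 4-HPP was added to a cuvette of 0.435 M boric acid, pH 6.2, plus the enzyme–compound mix. A305 increase was read over 30–90 s, in triplicate. Compounds spanned a 5000-fold concentration range.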

The subject of experiment [3] is MIF tautomerase. Conditions: covalent inhibitor; cited from earlier work.
The target of experiment [4] is T2, MIF tautomerase activity (rhMIF). Description: Michaelis-Menten analysis of MIF tautomerase with 4-HPP as substrate. The class given is biochemical. Conditions: Lineweaver-Burk plots, Vmax unchanged.

SMILES strings stand for the structures.

We go through 14 compounds from article PMC2680181 (Journal of medicinal chemistry, 2009).

As to `O=C(O)c1cc(-n2cnnn2)ccc1O` [Compound 15], the “IC50 (µM) MIF-CD74 binding assay” value in experiment [1] is given as “very weak MIF-CD74 antagonists”. Turning to `COC(=O)C[C@H]1CC(c2ccc(O)cc2)=NO1` (racemic) [Compound 9, (S,R)-3-(4-hydroxyphenyl)-4,5-dihydro-5-isoxazole acetic acid methyl ester, reference compound], the “IC50 (µM) 4-HPP tautomerase assay” value in experiment [2] is “inactive”. On to `O=C(O)c1cccc(-c2cc[nH]n2)c1` [Compound 33], for which the “maximal inhibition in 4-HPP tautomerase assay” value (“maximal inhibition” below) in experiment [2] is “max 30%”. As to `O=c1c2ccc(F)cc2sn1-c1ccc(Cl)cc1` [Compound 32], the “IC50 (µM) MIF-CD74 binding assay” value in experiment [1] was “inactive”. The same measure, in the same setting: next, `O=c1oc2c(O)c(O)ccc2cc1-c1nc2ccccc2s1` [Compound 11]: “inactive”. As to `CC(=O)N=C1C=CC(=O)C=C1` [NAPQI, N-acetyl-p-benzoquinone], the tautomerase inhibitor potency in experiment [3] is reported as 40 µM. For the compound `O=C(O)c1cc(-n2cnnc2)ccc1Cl` [Compound 16], the “IC50 (µM) MIF-CD74 binding assay” value in experiment [1] is recorded as “very weak MIF-CD74 antagonists”. Consider `CC(=O)Oc1ccc2nc(-c3cc4ccccc4o3)oc(=O)c2c1` [Compound 17], for which, in experiment [2], the “IC50 (µM) 4-HPP tautomerase assay” value is reported as “weak tautomerase inhibitors”. With `Oc1ccc(/C=C/c2ccc3cccc(O)c3n2)cc1` [Compound 26], in experiment [2], the “maximal inhibition” value is “max 40%” and the “IC50 (µM) 4-HPP tautomerase assay” value was “weak tautomerase inhibitors”.

In the case of `Oc1ccc2c(c1)oc1ccccc12` [Compound 29], the “maximal inhibition” value in experiment [2] is on record as “max 38%”.

In the case of `Oc1c(C(Nc2cccc(F)c2)c2ccccn2)ccc2cccnc12` (stereo not drawn) [Compound 18], in experiment [2], the “IC50 (µM) 4-HPP tautomerase assay” value is “weak tautomerase inhibitors”.

Take `CC(=O)Nc1cccc2ccc(-c3cnc4ccccc4c3)nc12` [Compound 28]: in experiment [1], the “IC50 (µM) MIF-CD74 binding assay” value was “inactive”. As for `O=C(c1cc2ccccc2o1)N1CCc2ccccc21` [Compound 23], the “mode of tautomerase inhibition” value in experiment [4] was “competitive inhibition”.

As for `Cc1ccc2oc(=O)n(Cc3ccccc3)c2c1` [Compound 24], the “mode of tautomerase inhibition” value in experiment [4] is “competitive inhibition”.
